The text below walks through data of ChEMBL document CHEMBL3393001, “Flavonoids as noncompetitive inhibitors of Dengue virus NS2B-NS3 protease: inhibition kinetics and docking studies” (Bioorg Med Chem, 2015).

The structures appear in SMILES notation. ≈ marks a conversion by molar mass, not a printed value.

Assay [1] in a line: Inhibition of dengue virus 3 NS2B-NS3 serine protease assessed as reduction in hydrolysis of Boc-Gly-Arg-Arg-7-amino-4-methylcumarin substrate by Dixon plot. More on the design: species or system dengue virus type 3.
A short description of assay [2]: Inhibition of dengue virus 2 NS2B-NS3 serine protease assessed as reduction in hydrolysis of Boc-Gly-Arg-Arg-7-amino-4-methylcumarin substrate by Dixon plot. More on the design: species or system dengue virus type 2. An outline of the steps: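 Recombinant DENV2 NS2B-NS3 at 47.63 nM in 200 mM Tris-HCl pH 9.5, 6 mM NaCl, 30% glycerol. Boc-Gly-Arg-Arg-AMC at 25–200 µM with inhibitor fixed at 10–32 µM; AMC release read at ex 380/em 460 nm. Analysed by Lineweaver-Burk and Dixon plots, with Ki = Kiapp/(1+[S]/Km), [S] […] Mean of three independent assays.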

Assay [3] is described as follows: Inhibition of dengue virus 2 NS2B-NS3 serine protease assessed as reduction in hydrolysis of Boc-Gly-Arg-Arg-7-amino-4-methylcumarin substrate. More on the design: species or system dengue virus type 2.
Assay [4] can be described thus: Inhibition of dengue virus 3 NS2B-NS3 serine protease assessed as reduction in hydrolysis of Boc-Gly-Arg-Arg-7-amino-4-methylcumarin substrate. More on the design: species or system dengue virus type 3. In a few lines: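 Recombinant DENV3 NS2B-NS3 (50 nM) was run in 50 mM Tris HCl pH 9.0 with 1 mM CHAPS and 100 substrate. Compounds in DMSO were screened at 50 final, with IC50 from serial dilutions over 0.5–200. Three independent determinations in duplicate; background-corrected 2-parameter fit (lower limit 0, upper 100).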

Assay [5] is described as follows: Non-competitive inhibition of dengue virus 2 NS2B-NS3 serine protease assessed as reduction in hydrolysis of Boc-Gly-Arg-Arg-7-amino-4-methylcumarin substrate by Lineweaver-Burk plot and Dixon plot. More on the design: species or system dengue virus type 2.
For a further assay, the system named is dengue virus type 2. The assay is described as follows: Antiviral activity against dengue virus 2 infected in african green monkey Vero cells assessed as reduction in viral replication dosed after adsorption with 200 FFU of virus for 1 hour by foci forming unit reduction assay. The assay is classed as functional, organism-based.
Assay [6] can be described thus: Binding affinity to NT-647-NHS fluorescent dye-labeled dengue virus 3 NS2B-NS3 serine protease incubated for 10 mins by microscale thermophoresis method. More on the design: species or system dengue virus type 3. In a few lines:
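Recombinant DENV3 NS2B-NS3, dye-labeled, mixed 1:1 with ligand dilutions to a final 25 nM protein and 0.06–1000 µM ligand. Buffer: 50 mM Tris-HCl pH 9.0, 1 mM CHAPS, plus 10% DMSO and 0.05% Tween 20 on the ligand side only. After 10 min, capillary thermophoresis was measured. KD came from data fitting, mean of three independent assays.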

Usually Ki stands for the dissociation constant of the complex between target and ligand, obtained from inhibition or displacement. A word on the IC50: it is the concentration that inhibits the measured activity by half. With `O=c1c(O[C@@H]2O[C@H](CO)[C@@H](O)[C@H](O)[C@H]2O)c(-c2ccc(O)c(O)c2)oc2cc(O)cc(O)c12` [ISOQUERCETIN], the values for the Ki in assay [1] and in assay [2] were 37.1 µM and 25.9 µM, respectively. In addition, the figures for the IC50 in assay [3] and in assay [4] were 44 µM and 42.4 µM, respectively.

On to `O=c1c(O)c(-c2cc(O)c(O)c(O)c2)oc2cc(O)cc(O)c12` [MYRICETIN], for which the figures for the Ki in assay [1] and in assay [5] were 25.7 µM and 4.7 µM, respectively. Besides, the IC50 was determined as 22.3 µM in assay [3] and 29.3 µM in assay [4].

As to `O=c1c(O)c(-c2ccc(O)c(O)c2)oc2cc(O)ccc12` [FISETIN], the IC50 in the assay with dengue virus type 2 stood at 55 µg/mL (≈ 192 µM).

On to `O=c1cc(-c2ccccc2)oc2cc(O)c(O)c(O)c12` [BAICALEIN], for which the IC50 in the assay on dengue virus type 2 came out at 6.46 µg/mL (≈ 23.9 µM).

For `C[C@@H]1O[C@@H](Oc2c(-c3ccc(O)c(O)c3)oc3cc(O)cc(O)c3c2=O)[C@H](O)[C@H](O)[C@H]1O` [QUERCITRIN], the inhibition constant (Ki) in assay [1] came out at 28 µM; in assay [2], 25.7 µM. In addition, the values for the IC50 in assay [3] and in assay [4] were 43.6 µM and 32 µM, respectively.

One may read the Kd as the constant that tells how readily two partners part at equilibrium. Regarding `O.O=c1c(O)c(-c2ccc(O)c(O)c2)oc2cc(O)cc(O)c12` [QUERCETIN DIHYDRATE], the Kd in assay [6] is 20 µM. Moreover, the results for the Ki in assay [1] and in assay [2] were 19.9 µM and 20.7 µM, respectively. Moreover, the IC50 was found to be 35.7 µg/mL in the assay with dengue virus type 2, 35.2 µM in assay [3] and 22.7 µM in assay [4].

As for `O=c1c(O)c(-c2ccc(O)cc2)oc2cc(O)cc(O)c12` [KAEMPFEROL], the Ki in assay [1] turned out to be 24.2 µM; in assay [2] it was 22.3 µM. For the same molecule, the IC50 in assay [3] came out at 37.8 µM; in assay [4], 27.7 µM.
